ChEMBL document CHEMBL1154322, “Optimization of the antitumor efficacy of a synthetic mitochondrial toxin by increasing the residence time in the cytosol” (J Med Chem, 2009)
Activity calls are given as the source filed them. No cut-off for these calls is given here.

How the values were obtained:
[1] = test system: BXPC-3; assay: Antiproliferative activity against human BxPC3 cells after 72 hrs by MTT assay; type: functional, cell-based; settings: BXPC-3, 72 h
Method in brief: (§1)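 Cells seeded in 96-well plates, attached overnight at 37 °C, 5% CO2, then cultured 72 h in medium with 10% fetal calf serum plus compound. Viability by MTT, formazan dissolved in DMSO, absorbance 550 nm; expressed as % of untreated control; IC50 = concentration inhibiting proliferation by 50%.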

[2] = test system: Lewis lung carcinoma cell line; assay: Antiproliferative activity against mouse LLC cells after 72 hrs by MTT assay; type: functional, cell-based; method in brief: as §1
[3] = test system: PANC-1; assay: Antiproliferative activity against human PANC1 cells after 72 hrs by MTT assay; type: functional, cell-based; settings: PANC-1, 72 h; method in brief: as §1
[4] = Antiproliferative activity against mouse bEND.3 cells after 72 hrs by MTT assay; type: functional, cell-based; settings: BEND3, 72 h; method in brief: as §1
[5] = test system: K562; assay: Antiproliferative activity against human K562 cells after 72 hrs by MTT assay; type: functional, cell-based; settings: K562, 72 h; method in brief: as §1
[6] = Antiproliferative activity against HMEC1 cells after 72 hrs by MTT assay; type: functional, cell-based; settings: Homo sapiens, HMEC-1, 72 h; method in brief: as §1
[7] = test system: HT-1080; assay: Antiproliferative activity against human HT1080 cells after 72 hrs by MTT assay; type: functional, cell-based; settings: HT-1080, 72 h; method in brief: as §1
[8] = (§2) Antiproliferative activity against BAEC after 72 hrs by MTT assay; type: functional, Bos taurus; method in brief: as §1
[9] = test system: MCF7; assay: Antiproliferative activity against human MCF7 cells after 72 hrs by MTT assay; type: functional, cell-based; settings: MCF7, 72 h; method in brief: as §1
[10] = test system: HCT-116; assay: Antiproliferative activity against human HCT116 cells after 72 hrs by MTT assay; type: functional, cell-based; settings: HCT-116, 72 h; method in brief: as §1
[11] = Antiproliferative activity against MDCK2 cells after 72 hrs by MTT assay; type: functional, cell-based; settings: Canis lupus familiaris, MDCK-II; method in brief: as §1
[12] = Drug accumulation in BAEC in presence of MRP1/2 inhibitor Reversan by inductively coupled plasma spectrometry relative to untreated control; type: ADME, Bos taurus; settings: cattle
Method in brief: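 BAE cells incubated 2 h with 50 μM arsenical with or without 5 μM Reversan; cellular arsenic by inductively coupled plasma spectrometry, expressed as % increase in accumulation; triplicates, two experiments.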

[13] = Reduction of cell viability in BAEC after 48 hrs by propidium iodide staining; type: functional, cell-based; settings: Bos taurus
[14] = Resistance index, ratio of IC50 for MDCK2 cells overexpressing MRP3 to IC50 for wild type MDCK2 cells; type: functional, Canis lupus familiaris
Method in brief: (§3)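 Transfected MDCKII (MRP1-3), HEK293 (MRP4, MRP5) or MEF3.8 (MRP6, MDR1, BCRP) lines grown in DMEM with 10% calf serum; IC50 for proliferation arrest of each transfectant divided by IC50 of non-transfected parental cells.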

[15] = Potency ratio, ratio of IC50 for 4-(N-(S-cysteinylglycylacetyl)amino)phenylarsonous acid to compound for BAEC after 24 hrs by MTT assay; type: functional, Bos taurus
[16] = test system: BXPC-3; assay: Antitumor activity against human BxPC3 cells xenografted in BALB/c mouse assessed as tumor doubling time at 0.25 mg/kg/day, sc (Rvb= 9.4 +/- 1.4 days); type: functional; settings: route subcutaneous
[17] = test system: HEK293; assay: Resistance index, ratio of IC50 for HEK293 cells overexpressing MRP5 to IC50 for wild type HEK293 cells; type: functional, Homo sapiens; method in brief: as §3
[18] = test system: HEK293; assay: Resistance index, ratio of IC50 for mouse MEF3.8 cells overexpressing MRP6 to IC50 for wild type […]; type: functional
[19] = Drug accumulation in BAEC assessed as accumulation rate up to 4 hrs by inductively coupled plasma spectrometry relative to 4-(N-(S-cysteinylacetyl)amino)phenylarsonous acid; type: ADME, Bos taurus; settings: cattle
Method in brief: (§4)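 BAE cells seeded in 6-well plates, attached overnight, fresh medium, then 50 μM arsenical for up to 4 h; cytosolic arsenic by inductively coupled plasma spectrometry; accumulation rate (pmol As per 10^6 cells per min) from linear least-squares fit; triplicates.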

[20] = test system: BXPC-3; assay: Antitumor activity against human BxPC3 cells xenografted in BALB/c mouse assessed as reduction of tumor proliferative index at 0.25 mg/kg/day, sc dosed for 18 days; type: functional, organism-based
Method in brief: (§5)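 Female 7-9 week Balb C nude mice given 3 × 10^6 BxPC-3 cells s.c. in proximal midline; at ~50 mm3, randomized and given s.c. flank micro-osmotic pumps (vehicle or 0.25 mg/kg/day) for 18 days. Excised tumors formalin-fixed, paraffin sections immunostained for CD31 (microvessels counted in five hot spots) or PCNA (positive cells per 100 tumor cells, three fields); one-way ANOVA.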

[21] = test system: BXPC-3; assay: Potency ratio, ratio of antitumor activity of 4-(N-(S-Glutathionylacetyl)amino)phenylarsonous acid to compound antitumor activity against human BxPC3 cells xenografted in BALB/c; type: functional
[22] = test system: HEK293; assay: Resistance index, ratio of IC50 for HEK293 cells overexpressing MRP4 to IC50 for wild type HEK293 cells; type: functional, Homo sapiens; method in brief: as §3
[23] = Antiproliferative activity against BAEC after 72 hrs by MTT assay in presence of 100 uM gamma-glutamyl cysteine synthase inhibitor buthionine sulfoximine; type: functional, Bos taurus
[24] = test system: BAEC; assay: Antiproliferative activity against OATP inhibitor DIDS pretreated BAEC at 3 uM after 24 hrs by MTT assay; type: functional, cell-based; settings: Bos taurus
Method in brief: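 BAE cells untreated or pretreated 30 min with 500 μM DIDS, then 3 μM compound for 24 h; viability by MTT, % of control; triplicates, two experiments.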

[25] = test system: BAEC; assay: Antiproliferative activity against MRP1/2 inhibitor MK571 pretreated BAEC at 0.3 uM after 72 hrs by MTT assay; type: functional; settings: Bos taurus
Method in brief: (§6)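 BAE cells pretreated 30 min with 15 μM MK571 or 2 μM Reversan, then incubated with 0.3 μM compound for 72 h; viability by MTT as % of control; mean ± SD of triplicates.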

[26] = Antiproliferative activity against BAEC after 72 hrs by MTT assay in presence of 3 uM MRP1/2 inhibitor Reversan and 20 uM gamma-glutamyl cysteine synthase inhibitor buthionine sulfoximine; type: functional, cell-based; settings: Bos taurus
[27] = test system: BXPC-3; assay: Antitumor activity against human BxPC3 cells xenografted in BALB/c mouse assessed as tumor doubling time at 0.5 mg/kg/day, sc (Rvb= 9.4 +/- 1.4 days); type: functional; settings: route subcutaneous
[28] = test system: HEK293; assay: Resistance index, ratio of IC50 for mouse MEF3.8 cells overexpressing MDR1 to IC50 for wild type […]; type: functional
[29] = test system: BAEC; assay: as §2; type: functional; settings: Bos taurus; method in brief: as §1
[30] = Antiproliferative activity against BAEC after 72 hrs by MTT assay in presence of 20 uM gamma-glutamyl cysteine synthase inhibitor buthionine sulfoximine; type: functional, cell-based; settings: Bos taurus
[31] = Potency ratio, ratio of IC50 for 4-(N-(S-cysteinylacetyl)amino)phenylarsonous acid to compound for BAEC after 24 hrs by MTT assay; type: functional, Bos taurus
[32] = Resistance index, ratio of IC50 for MDCK2 cells overexpressing MRP1 to IC50 for wild type MDCK2 cells; type: functional, Canis lupus familiaris; method in brief: as §3
[33] = Resistance index, ratio of IC50 for MDCK2 cells overexpressing MRP2 to IC50 for wild type MDCK2 cells; type: functional, Canis lupus familiaris; method in brief: as §3
[34] = Drug accumulation in BAEC assessed as accumulation rate up to 4 hrs by inductively coupled plasma spectrometry relative to 4-(N-(S-Glutathionylacetyl)amino)phenylarsonous acid; type: ADME, Bos taurus; settings: cattle; method in brief: as §4
[35] = Potency ratio, ratio of IC50 for 4-(N-(S-Glutathionylacetyl)amino)phenylarsonous acid to compound for BAEC after 48 hrs by propidium iodide staining; type: functional, Bos taurus
[36] = test system: BAEC; assay: Antiproliferative activity against MRP1/2 inhibitor Reversan pretreated BAEC at 0.3 uM after 72 hrs by MTT assay; type: functional, cell-based; settings: Bos taurus; method in brief: as §6
[37] = test system: BXPC-3; assay: Antitumor activity against human BxPC3 cells xenografted in BALB/c mouse assessed as tumor doubling time at 5 mg/kg/day, sc dosed for 18 days; type: functional, organism-based
[38] = test system: BXPC-3; assay: Antiangiogenic activity against human BxPC3 cells xenografted in BALB/c mouse assessed as reduction of tumor blood vessel density at 0.25 mg/kg/day, sc dosed for 18 days; type: functional, organism-based; method in brief: as §5
[39] = test system: HEK293; assay: Resistance index, ratio of IC50 for mouse MEF3.8 cells overexpressing BCRP to IC50 for wild type […]; type: functional
[40] = test system: Mus musculus; assay: Toxicity in human BxPC3 cells xenografted BALB/c mouse at 0.25 mg/kg/day, sc for 28 days; type: organism-based, BXPC-3; set-up: route subcutaneous; settings: in vivo, 672 h
Method in brief: (§7)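 Female Balb C nude mice bearing s.c. BxPC-3 tumors given compound via 28-day s.c. flank micro-osmotic pumps; animal weight measured every 2 or 3 days and signs of toxicity observed.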

[41] = Drug accumulation in BAEC assessed as accumulation rate up to 4 hrs by inductively coupled plasma spectrometry relative to 4-(N-(S-cysteinylglycylacetyl)amino)phenylarsonous acid; type: ADME, Bos taurus; settings: cattle; method in brief: as §4
[42] = Potency ratio, ratio of IC50 for 4-(N-(S-Glutathionylacetyl)amino)phenylarsonous acid to compound for BAEC after 24 hrs by MTT assay; type: functional, Bos taurus
[43] = Antiproliferative activity against BAEC after 72 hrs by MTT assay in presence of 3 uM MRP1/2 inhibitor Reversan; type: functional, cell-based; settings: Bos taurus
[44] = test system: Mus musculus; assay: Toxicity in human BxPC3 cells xenografted BALB/c mouse at 0.5 mg/kg/day, sc for 28 days; type: organism-based, BXPC-3; set-up: route subcutaneous; settings: in vivo, 672 h; method in brief: as §7

`N[C@@H](CCC(=O)N[C@@H](CSCC(=O)Nc1ccc([As](O)O)cc1)C(=O)NCC(=O)O)C(=O)O` gave an IC50 [1] of 270 µM, an IC50 [2] of 41 µM and an IC50 [3] of 43 µM. The IC50 [4] was 42 µM, the IC50 [5] was 14 µM and the IC50 [6] was 23 µM. The IC50 [7] was 25 µM, the IC50 ([8]; Bos taurus, BAEC, 72 h) was 10 µM and the IC50 [9] was 51 µM. For the same molecule, the IC50 [10] was 43 µM and the IC50 [11] was 13 µM.

`N[C@H](CSCC(=O)Nc1ccc([As](O)O)cc1)C(=O)NCC(=O)O` gave a Drug uptake [12] of 197%.

In the case of `CC(C)(SCC(=O)Nc1ccc([As](O)O)cc1)[C@@H](N)C(=O)O`, the IC50 [1] is reported as 21 µM, the IC50 [13] is reported as 3.5 µM and the “Ratio IC50” value [14] is reported as 0.8. For the same molecule, the “Ratio IC50” value [15] was 8, the Activity [16] was 15.6 days and the IC50 [2] was 5.3 µM. For the same molecule, the “Ratio IC50” value [17] was 0.4, the IC50 [3] was 6.4 µM and the “Ratio IC50” value [18] was 1.3. The “fold change (FC)” value [19] was 10, the IC50 [4] was 2.5 µM and the Activity [20] was “Active”. The “Ratio IC50” value [21] was 20, the IC50 [5] was 1.8 µM and the “Ratio IC50” value [22] was 0.5. The Activity [23] was 16 nM, the Activity [24] was “inactive” and the Activity [25] was “Active”. It also gave a Drug uptake [12] of 52%, an IC50 [26] of 0.02 µM and an Activity [27] of 13.8 days. For the same molecule, the IC50 [6] was 2 µM, the IC50 [7] was 4.1 µM and the “Ratio IC50” value [28] was 1.2. For the same molecule, the Activity [29] was “inactive”, the Activity [8] was 440 nM and the IC50 [30] was 0.07 µM. The “Ratio IC50” value [31] was 6, the “Ratio IC50” value [32] was 3.7 and the “Ratio IC50” value [33] was 4.6. The “fold change (FC)” value [34] was 85, the “Ratio IC50” value [35] was 21 and the Activity [36] was “Active”. For the same molecule, the Activity [37] was “Active”, the Activity [38] was “Active” and the “Ratio IC50” value [39] was 1.1. For the same molecule, the Activity [40] was “Non-toxic”, the “fold change (FC)” value [41] was 9 and the IC50 [9] was 9.4 µM. The “Ratio IC50” value [42] was 44, the IC50 [43] was 0.13 µM and the Activity [44] was “Non-toxic”. For the same molecule, the IC50 [10] was 5.9 µM and the IC50 [11] was 2.4 µM.

In the case of `N[C@H](CSCC(=O)Nc1ccc([As](O)O)cc1)C(=O)O`, the Drug uptake [12] is reported as 114%.
